# Data taken from ChEMBL document CHEMBL1135739, “Radiolabeled amino acids for tumor imaging with PET: radiosynthesis and biological evaluation of 2-amino-3-[18F]fluoro-2-methylpropanoic acid and 3-[18F]fluoro-2-methyl-2-(methylamino)propanoic acid” (J Med Chem, 2002).
# Experiments:
# Rattus norvegicus [1] = species: Rattus norvegicus; assay: Radioactivity distribution in kidney of normal fischer rat after injection of [18F]fluoro-2-methylpropanoic acid after 120 min.; assay type: ADME, organism-based; settings: in vivo, 2 h
# Outline: (§1)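 Normal male Fischer 344 rats (200–250 g), anesthetized with i.m. ketamine:xylazine (1:1), got ~85 μCi of tracer in 0.3 mL sterile water i.v. via tail-vein catheter. Groups of four were killed at 5, 30, 60 or 120 min. Tissues were weighed and gamma-counted against dose standards, and counts were decay-corrected to %ID/g. Results are mean ± standard error (n = 4), compared by one-way ANOVA.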
# Rattus norvegicus [2] = species: Rattus norvegicus; assay: Radioactivity distribution in kidney of normal fischer rat after injection of [18F]fluoro-2-methylpropanoic acid after 5 min.; assay type: ADME, organism-based; settings: in vivo
# Outline: (§2)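 Male Fischer 344 rats (200–250 g), fed ad libitum, anesthetized with intramuscular ketamine:xylazine (1:1, 0.1 mL/100 g). About 85 μCi tracer in 0.3 mL sterile water was given by tail-vein catheter. Groups of four were killed at 5, 30, 60 or 120 min. Tissues were weighed and gamma-counted against dose standards, decay-corrected, and expressed as %ID/g (mean ± standard error).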
# Rattus norvegicus [3] = species: Rattus norvegicus; assay: Radioactivity distribution in kidney of normal fischer rat after injection of [18F]fluoro-2-methylpropanoic acid after 60 min.; assay type: ADME, organism-based; settings: in vivo, 1 h; outline: as §2
# Rattus norvegicus [4] = species: Rattus norvegicus; assay: Radioactivity distribution in kidney of tumor-bearing fischer rat after injection of [18F]fluoro-2-methylpropanoic acid after 5 min; assay type: ADME, organism-based; settings: in vivo
# Outline: (§3)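 Male Fischer 344 rats carried intracranial 9L gliosarcoma, stereotactically implanted (4×10^4 cells) and used 17–19 days later. Awake, restrained animals received about 35 μCi tracer in 0.3 mL sterile water via the tail vein and were killed at 5, 60 or 120 min (n = 4–5). Tissues were weighed, gamma-counted, decay-corrected and reported as %ID/g ± standard error.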
# Rattus norvegicus [5] = species: Rattus norvegicus; assay: Radioactivity distribution in blood of normal fischer rat after injection of [18F]fluoro-2-methylpropanoic acid after 120 min.; assay type: ADME, organism-based; settings: in vivo, 2 h; outline: as §1
# Rattus norvegicus [6] = species: Rattus norvegicus; assay: Radioactivity distribution in brain of normal fischer rat after injection of [18F]fluoro-2-methylpropanoic acid after 60 min.; assay type: ADME, organism-based; settings: in vivo, 1 h; outline: as §1
# Rattus norvegicus [7] = species: Rattus norvegicus; assay: Radioactivity distribution in spleen of normal fischer rat after injection of [18F]fluoro-2-methylpropanoic acid after 5 min.; assay type: ADME, organism-based; settings: in vivo
# Outline: (§4)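 Male Fischer 344 rats (200–250 g), fed ad libitum, under intramuscular ketamine:xylazine anesthesia, got ~85 μCi radiotracer in 0.3 mL sterile water by tail-vein catheter. Groups of four were killed at 5, 30, 60 or 120 min. Dissected tissues were weighed and gamma-counted with dose standards. Counts were decay-corrected and given as %ID/g, mean ± standard error. Tissues were compared by one-way ANOVA.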
# Rattus norvegicus [8] = species: Rattus norvegicus; assay: Radioactivity distribution in spleen of normal fischer rat after injection of [18F]fluoro-2-methylpropanoic acid after 60 min.; assay type: ADME, organism-based; settings: in vivo, 1 h; outline: as §4
# Rattus norvegicus [9] = species: Rattus norvegicus; assay: Radioactivity distribution in spleen of tumor-bearing fischer rat after injection of [18F]fluoro-2-methylpropanoic acid after 120 min; assay type: ADME, organism-based; settings: in vivo, 2 h
# Outline: (§5)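 Male Fischer rats had 4×10^4 9L gliosarcoma cells implanted stereotactically into the brain, 3 mm right of midline, 1 mm anterior to bregma, 5 mm deep. They were used 17–19 days later. Awake, restrained rats got ~35 μCi in 0.3 mL sterile water by tail vein and were killed at 5, 60 or 120 min. Tissues, tumor and contralateral brain were gamma-counted, decay-corrected, as %ID/g, mean ± SE, n = 4–5.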
# Rattus norvegicus [10] = species: Rattus norvegicus; assay: Radioactivity distribution in spleen of tumor-bearing fischer rat after injection of [18F]fluoro-2-methylpropanoic acid after 60 min; assay type: ADME, organism-based; settings: in vivo, 1 h; outline: as §5
# Rattus norvegicus [11] = species: Rattus norvegicus; assay: Radioactivity distribution in pancreas of tumor-bearing fischer rat after injection of [18F]fluoro-2-methylpropanoic acid after 120 min; assay type: ADME, organism-based; settings: in vivo, 2 h; outline: as §3
# Rattus norvegicus [12] = species: Rattus norvegicus; assay: Radioactivity distribution in testis of normal fischer rat after injection of [18F]fluoro-2-methylpropanoic acid after 60 min.; assay type: ADME, organism-based; settings: in vivo, 1 h; outline: as §4
# Rattus norvegicus [13] = species: Rattus norvegicus; assay: Radioactivity distribution in lung of normal fischer rat after injection of [18F]-fluoro-2-methylpropanoic acid after 60 min.; assay type: ADME, organism-based; settings: in vivo, 1 h; outline: as §2
# Rattus norvegicus [14] = species: Rattus norvegicus; assay: Radioactivity distribution in pancreas of normal fischer rat after injection of [18F]fluoro-2-methylpropanoic acid after 120 min.; assay type: ADME, organism-based; settings: in vivo, 2 h; outline: as §2
# Rattus norvegicus [15] = species: Rattus norvegicus; assay: Radioactivity distribution in pancreas of normal fischer rat after injection of [18F]fluoro-2-methylpropanoic acid after 5 min.; assay type: ADME, organism-based; settings: in vivo; outline: as §2
# Rattus norvegicus [16] = species: Rattus norvegicus; assay: Radioactivity distribution in muscle of normal fischer rat after injection of [18F]fluoro-2-methylpropanoic acid after 120 min.; assay type: ADME, organism-based, Muscle tissue; settings: in vivo, 2 h; outline: as §2
# Rattus norvegicus [17] = species: Rattus norvegicus; assay: Radioactivity distribution in muscle of normal fischer rat after injection of [18F]fluoro-2-methylpropanoic acid after 30 min.; assay type: ADME, organism-based, Muscle tissue; settings: in vivo, 0.5 h; outline: as §2
# Rattus norvegicus [18] = species: Rattus norvegicus; assay: Radioactivity distribution in muscle of normal fischer rat after injection of [18F]-fluoro-2-methylpropanoic acid after 5 min.; assay type: ADME, organism-based, Muscle tissue; settings: in vivo; outline: as §2
# Rattus norvegicus [19] = species: Rattus norvegicus; assay: Radioactivity distribution in muscle of normal fischer rat after injection of [18F]-fluoro-2-methylpropanoic acid after 60 min.; assay type: ADME, organism-based, Muscle tissue; settings: in vivo, 1 h; outline: as §2
# Rattus norvegicus [20] = species: Rattus norvegicus; assay: Radioactivity distribution in testis of tumor-bearing fischer rat after injection of [18F]fluoro-2-methylpropanoic acid after 60 min; assay type: ADME, organism-based; settings: in vivo, 1 h; outline: as §5
# Rattus norvegicus [21] = species: Rattus norvegicus; assay: Radioactivity distribution in lung of tumor-bearing fischer rat after injection of [18F]fluoro-2-methylpropanoic acid after 60 min; assay type: ADME, organism-based; settings: in vivo, 1 h; outline: as §3
# Rattus norvegicus [22] = species: Rattus norvegicus; assay: Radioactivity distribution in bone of normal fischer rat after injection of [18F]fluoro-2-methylpropanoic acid after 120 min.; assay type: ADME, organism-based, Bone element; settings: in vivo, 2 h; outline: as §1
# Rattus norvegicus [23] = species: Rattus norvegicus; assay: Radioactivity distribution in bone of normal fischer rat after injection of [18F]fluoro-2-methylpropanoic acid after 5 min.; assay type: ADME, organism-based, Bone element; settings: in vivo; outline: as §1
# Rattus norvegicus [24] = species: Rattus norvegicus; assay: Radioactivity distribution in bone of normal fischer rat after injection of [18F]fluoro-2-methylpropanoic acid after 60 min.; assay type: ADME, organism-based, Bone element; settings: in vivo, 1 h; outline: as §1
# Rattus norvegicus [25] = species: Rattus norvegicus; assay: Radioactivity distribution in bone of tumor-bearing fischer rat after injection of [18F]fluoro-2-methylpropanoic acid after 120 min; assay type: ADME, organism-based, Bone element; settings: in vivo, 2 h
# Outline: (§6)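 Male Fischer 344 rats carried intracranial 9L gliosarcoma, implanted stereotactically (4×10^4 cells) and used 17–19 days later. Awake restrained rats got ~35 μCi of tracer in 0.3 mL sterile water by tail-vein injection and were killed at 5, 60 or 120 min. Tissues were weighed and gamma-counted, and counts were decay-corrected to %ID/g. Results are mean ± standard error; n = 4 at 5 and 120 min, n = 5 at 60 min.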
# Rattus norvegicus [26] = species: Rattus norvegicus; assay: Radioactivity distribution in bone of tumor-bearing fischer rat after injection of [18F]fluoro-2-methylpropanoic acid after 5 min; assay type: ADME, organism-based, Bone element; settings: in vivo; outline: as §6
# Rattus norvegicus [27] = species: Rattus norvegicus; assay: Radioactivity distribution in bone of tumor-bearing fischer rat after injection of [18F]fluoro-2-methylpropanoic acid after 60 min; assay type: ADME, organism-based, Bone element; settings: in vivo, 1 h; outline: as §6
# Rattus norvegicus [28] = species: Rattus norvegicus; assay: Radioactivity distribution in heart of normal fischer rat after injection of [18F]-fluoro-2-methylpropanoic acid after 60 min.; assay type: ADME, organism-based; settings: in vivo, 1 h; outline: as §1
# Rattus norvegicus [29] = species: Rattus norvegicus; assay: Radioactivity distribution in blood of normal fischer rat after injection of [18F]fluoro-2-methylpropanoic acid after 60 min.; assay type: ADME, organism-based; settings: in vivo, 1 h; outline: as §1
# Rattus norvegicus [30] = species: Rattus norvegicus; assay: Radioactivity distribution in blood of tumor-bearing fischer rat after injection of [18F]fluoro-2-methylpropanoic acid after 60 min; assay type: ADME, organism-based; settings: in vivo, 1 h; outline: as §6
# Rattus norvegicus [31] = species: Rattus norvegicus; assay: Radioactivity distribution in heart of tumor-bearing fischer rat after injection of [18F]fluoro-2-methylpropanoic acid after 120 min; assay type: ADME, organism-based; settings: in vivo, 2 h; outline: as §6
# Rattus norvegicus [32] = species: Rattus norvegicus; assay: Radioactivity distribution in spleen of normal fischer rat after injection of [18F]fluoro-2-methylpropanoic acid after 30 min.; assay type: ADME, organism-based; settings: in vivo, 0.5 h; outline: as §4
# Rattus norvegicus [33] = species: Rattus norvegicus; assay: Radioactivity distribution in liver of normal fischer rat after injection of [18F]-fluoro-2-methylpropanoic acid after 120 min.; assay type: ADME, organism-based; settings: in vivo, 2 h; outline: as §2
# Rattus norvegicus [34] = species: Rattus norvegicus; assay: Radioactivity distribution in brain of tumor-bearing fischer rat after injection of [18F]fluoro-2-methylpropanoic acid after 120 min; assay type: ADME, organism-based; settings: in vivo, 2 h; outline: as §6
compound,measurement,setting,value
CC(N)(C[18F])C(=O)O.Cl (centres undefined),ID/g,Rattus norvegicus [1],2.97%
same,ID/g,Rattus norvegicus [2],6.36%
same,ID/g,Rattus norvegicus [3],4.74%
same,ID/g,Rattus norvegicus [4],8.66%
same,ID/g,Rattus norvegicus [5],0.15%
same,ID/g,Rattus norvegicus [6],0.06%
same,ID/g,Rattus norvegicus [7],0.83%
same,ID/g,Rattus norvegicus [8],0.5%
same,ID/g,Rattus norvegicus [9],0.32%
same,ID/g,Rattus norvegicus [10],0.55%
same,ID/g,Rattus norvegicus [11],1.42%
same,ID/g,Rattus norvegicus [12],0.12%
same,ID/g,Rattus norvegicus [13],0.44%
same,ID/g,Rattus norvegicus [14],2.48%
same,ID/g,Rattus norvegicus [15],3.46%
same,ID/g,Rattus norvegicus [16],0.19%
same,ID/g,Rattus norvegicus [17],0.22%
same,ID/g,Rattus norvegicus [18],0.22%
same,ID/g,Rattus norvegicus [19],0.26%
same,ID/g,Rattus norvegicus [20],0.14%
same,ID/g,Rattus norvegicus [21],0.38%
same,ID/g,Rattus norvegicus [22],0.13%
same,ID/g,Rattus norvegicus [23],0.27%
same,ID/g,Rattus norvegicus [24],0.19%
same,ID/g,Rattus norvegicus [25],0.16%
same,ID/g,Rattus norvegicus [26],0.38%
same,ID/g,Rattus norvegicus [27],0.25%
same,ID/g,Rattus norvegicus [28],0.28%
same,ID/g,Rattus norvegicus [29],0.22%
same,ID/g,Rattus norvegicus [30],0.26%
same,ID/g,Rattus norvegicus [31],0.22%
same,ID/g,Rattus norvegicus [32],0.54%
same,ID/g,Rattus norvegicus [33],0.48%
same,ID/g,Rattus norvegicus [34],0.05%
